ROMK primary: human ROMK K+ channel modulation, primary screen; Tet-inducible ROMK, thallium flux fluorescence; actives lie on both sides; P48048; 130,000 tested, 2% active; B-score at 10 µM;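 active means signal ratio slope over the read window, or its plate-corrected B-score, at least 3 SD from the plate mean, either direction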;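 further: B-score of the F/F0 ratio slope over 7 to 12 s after thallium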
Cl transport mod: modulators of human KCC2 chloride dependent transport | Q9H2X9 | KCC2 cells, thallium flux FluoZin-2 fluorescence | B-score of Tl+ flux slope (higher = more flux/activation; lower = inhibition) at 10 µM | 190,000 tested, 2.2% active | AID 1456;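 active means thallium flux slope and its plate-corrected score both differing from the plate sample mean at a set confidence after two filtering rounds, in either direction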;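 further: slope of fluorescence scaled to starting intensity during 10 to 20 s after thallium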
Autophagy mod: alters autophagy in cells. MEF GFP-LC3 puncta imaging; test concentration mostly 10 µM. calls only at 10 µM (by protocol). 190,000 tested, 0.98% active. AID 463193;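 active means percentage of spot-positive cells more than 3 SD above its plate mean, without a fluorescence outlier flag or 80% toxicity; inconclusive means no clear call, values can overlap the other calls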
Dynein cargo inh: blocks dynein driven cargo transport along microtubules; 3617.4 mouse cells, GR-EGFP nuclear translocation imaging; test concentration mostly 20 µM; stimulated with dexamethasone, 1 µM; stronger effect = lower value; z-score, hits read low; 220,000 tested, 0.47% active;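 active means plate z-score of nuclear minus cytoplasmic receptor signal below a set negative limit, without overly bright fluorescence or cell loss, cut at about -3.5 in these data, passing the limit was not always enough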;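 further: z-score of nuclear minus cytoplasmic ring GR-EGFP intensity difference per well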
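Also added: dexamethasone, 1.0 µM final. Medium: tet-free, stripped-serum medium. Detection: fixed, Hoechst-stained cells imaged at 10x for EGFP. Read-out: nuclear-to-cytoplasmic GR-EGFP distribution per well. Times: induction 48 h, compound 1 h, agonist 30 min.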
DTT redox prof: compounds producing H2O2 with reducing agent – biochemical, NIH compound library profiling, artefact control for MLSCN library redox annotation, primary screen; DTT-dependent redox cycling H2O2, phenol red/HRP absorbance; 100% = 100 µM peroxide control, 0% = buffer; activation, % at 10 µM; 200,000 tested, 0.03% active;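 active means activation of at least 50% relative to the plate's high and low controls in the primary single-dose screen; inactive means activation below 50%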;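 further: compound incubated with DTT at 0.8 mM final as the reducing agent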
KCC2 secondary: confirmation of human KCC2 transport modulators; HEK293-KCC2, thallium flux, FluoZin2 fluorescence; stronger effect = higher value; shares compounds with Cl transport mod; 3,700 tested, 15% active; AID 1713; normalised thallium flux (F/F0 slope) at 10 µM;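 active means thallium flux slope above the same plate's solvent-only control mean plus 3 SD; inconclusive means the two replicate wells disagree; inactive means no significant difference from solvent-only control wells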
KCC2 bumet counter: bumetanide-insensitive thallium flux in KCC2 cells with ouabain, counter-screen; shares compounds with Cl transport mod; 3,700 tested, 49% active; HEK293-KCC2 + bumetanide/ouabain, thallium flux FluoZin2; stronger effect = higher value; normalized thallium flux at 10 µM;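 active means thallium entry rate above the same plate's blocked-transporter control wells by more than 3 SD; inconclusive means the two repeat wells disagree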;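 further: raw slope of fluorescence over initial fluorescence between 10 and 20 s after thallium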
KCC2 secondary2: KCC2 (human) modulation, second secondary assay | shares compounds with Cl transport mod | HEK293-KCC2, thallium flux FluoZin2 fluorescence; actives lie on both sides; F/F0 rise rate, 10–20 s post-thallium | normalized thallium flux at 10 µM | 3,700 tested, 23% active;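 active means thallium flux slope more than 3 SD above or below the plate's solvent-only control mean, mostly below; inconclusive means the two repeat wells disagreed; inactive means no significant shift from solvent-only controls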
HEK counter1: parental HEK flux effect, counter-screen. shares compounds with Cl transport mod. HEK293 parental cells, thallium flux FluoZin2, ouabain; baseline-ratio fluorescence slope, 10–20 s after thallium. thallium flux rate (normalised fluorescence) at 10 µM. 3,700 tested, 46% active. AID 1716;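 active means thallium flux rate significantly above the same plate's solvent-only control wells, beyond their mean plus 3 SD; inconclusive means the two replicate wells gave conflicting results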
KCC2 retest ouab: confirmation of human KCC2 modulators with ouabain. shares compounds with Cl transport mod. HEK293-KCC2, thallium flux FluoZin2 fluorescence; bidirectional: low = inhibitor, high = activator. raw Tl+ flux slope (below DMSO = inhibition, above = activation) at 10 µM. 3,700 tested, 48% active;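 active means thallium flux slope beyond 3 SD from same-plate DMSO control mean in most replicates, usually higher, sometimes lower; inconclusive means repeat tests gave conflicting results; inactive means no significant difference from controls in most replicates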;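 further: slope of initial-normalized fluorescence between seconds 10 and 20 after thallium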
HEK counter2: acts in parental HEK cells, second KCC2 counter-screen | shares compounds with Cl transport mod | HEK293 parental, thallium flux FluoZin-2 fluorescence slope | thallium flux slope at 10 µM | 3,700 tested, 33% active | AID 1718;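 active means thallium flux slope above the same plate's solvent-control mean plus 3 SD in both duplicate wells; inconclusive means duplicate wells that disagreed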;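 further: run without ouabain in cells lacking the KCC2 cotransporter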
Numbers stand for hits; n = inactive; u = inconclusive; x = no result shown. In the library only some 4.1% were active in any assay of this set; here they are far more common.

SMILES | ROMK primary | Cl transport mod | Autophagy mod | Dynein cargo inh | DTT redox prof | KCC2 secondary | KCC2 bumet counter | KCC2 secondary2 | HEK counter1 | KCC2 retest ouab | HEK counter2
CCOC(=O)Nc1ccc([N+](=O)[O-])cc1OC | x | x | n | n | n | x | x | x | x | x | x
CSc1ccccc1NC(=O)c1cnc2scc(C)n2c1=O | x | -3.93 | n | n | n | n | n | 0.0268 | 0.00616 | u | n
Nc1nc(SCC(=O)NCCc2ccccc2)[nH]c(=O)c1-c1ccccc1 | n | n | n | n | n | x | x | x | x | x | x
Cc1cccnc1Nc1nc(-c2ccc(O)cc2)cs1 | n | x | n | n | n | n | n | n | n | n | u
O=[N+]([O-])c1ccc(C[n+]2cccc3c4ccccc4ccc32)cc1 | n | n | n | n | n | x | x | x | x | x | x
O=S(=O)(Nc1nc2ccccc2nc1N1CCN(c2ccccn2)CC1)c1ccc(Cl)cc1 | n | -3.1 | n | n | n | n | n | 0.0239 | n | u | n
O=C(O)c1cccc(N2C(=S)N=C(Nc3ccccc3)C23CCCCC3)c1 | n | n | n | n | n | x | x | x | x | x | x
CC1(C)C2CCC(C2)C1(C)NC(=O)CNC1CCCCC1 (stereo unspecified) | n | n | n | n | n | x | x | x | x | x | x
N#CCc1nn(-c2ccc(F)cc2)c(N)c1C#N | n | n | n | n | n | x | x | x | x | x | x
Cc1cccc(NC(=S)NNC(=S)NC2CCCCC2)c1C | n | 3.99 | n | n | n | n | 0.0123 | n | 0.0094 | u | n
Cc1ccc(-c2cc(Cc3ccccn3)c(=O)[nH]n2)cc1 | n | n | x | n | x | n | 0.00863 | n | n | n | n
Cc1onc(-c2c(Cl)cccc2Cl)c1COC(=O)c1ccc(Cl)cc1[N+](=O)[O-] | x | n | x | n | x | x | x | x | x | x | x
Cc1ccc(N=Cc2c(C)[nH]n(-c3ccccc3)c2=O)nc1 | x | 12.9 | x | n | x | n | 0.0204 | n | 0.0243 | 0.0259 | n
CCOC(=O)C1CCN(C2CC(=O)N(c3cccc(Cl)c3)C2=O)CC1 (stereo unspecified) | x | 3.03 | n | n | n | n | 0.00846 | n | n | n | n
Cc1ccc([N+](=O)[O-])c(C(=O)N/N=C/c2cccs2)c1 | n | 4.54 | x | n | x | n | 0.0135 | n | 0.0111 | n | 0.0138
Cn1cc(Br)c(-c2cccc(N3C(=O)CCCC3=O)c2)n1 | x | n | x | n | x | x | x | x | x | x | x
CCOc1ccccc1C(=O)NC1CC2CCCC(C1)N2Cc1nnnn1Cc1ccco1 (stereo unspecified) | n | -4.02 | n | n | n | n | n | n | n | u | n
O=C(Nc1cccc(C(F)(F)F)c1)Oc1ccc(Cl)c2cccnc12 | x | 14.5 | x | n | x | n | 0.0215 | n | 0.0142 | 0.0212 | 0.0159
CCOc1ccccc1N1C(=O)c2ccc(C(=O)Nc3cccnc3)cc2C1=O | x | -4.62 | x | n | n | n | n | n | n | n | n
CCC1=NN(C(=O)c2ccc(C)cc2)C(O)(c2ccc(Br)cc2)C1 (stereo unspecified) | x | n | n | n | n | x | x | x | x | x | x
O=C(NC(=S)Nc1cccnc1Cl)c1ccco1 | n | 24.9 | n | n | n | 0.0198 | 0.0505 | n | u | 0.043 | u
CC(=O)Nc1nc(=O)c2ccccc2s1 | n | n | n | n | n | x | x | x | x | x | x
O=C1c2ccccc2C(=O)C1c1ccnc2ccccc12 | x | n | n | n | n | x | x | x | x | x | x
Cn1c(-c2ccc3nc(N)sc3c2)nc2cc(N)ccc21 | n | x | n | n | n | u | u | n | n | n | n
C=CCN(c1ccc(OC)cc1)S(=O)(=O)c1ccc(Cl)c(C(=O)OCC(=O)NC2CC2)c1 | n | -3.79 | n | n | n | n | n | u | n | 0.0143 | n
SMILES | ROMK primary | Cl transport mod | Autophagy mod | Dynein cargo inh | DTT redox prof | KCC2 secondary | KCC2 bumet counter | KCC2 secondary2 | HEK counter1 | KCC2 retest ouab | HEK counter2
COc1cc(/C=C(\C#N)c2nc3ccccc3[nH]2)cc(Br)c1OCc1ccccc1 | x | n | n | n | n | x | x | x | x | x | x
COc1ccc(/C=C/C(=O)NC(=S)N2CCN(c3ccccn3)CC2)cc1OC | n | n | n | n | n | x | x | x | x | x | x
NC(=S)Nc1cccc(Cl)c1 | n | n | x | n | x | x | x | x | x | x | x
S=C(Nc1ccccn1)NC1CCCCC1 | n | 3.49 | x | n | x | n | 0.00631 | n | n | n | n
Cc1ccc(S(=O)(=O)/N=C(/Nc2nc(C)cc(C)n2)N2CCOCC2)cc1 | x | n | n | n | n | x | x | x | x | x | x
O=C(CCc1nnc(Cc2ccc(-c3ccccc3)cc2)o1)NCCc1ccccn1 | x | n | n | n | n | x | x | x | x | x | x
COc1cc(NC(=O)c2ccc(COc3ccccc3Br)o2)cc(OC)c1OC | n | x | n | n | n | n | n | 0.0246 | 0.0061 | 0.0154 | n
COc1ccc2nc(N=Nc3c(O)ccc4ccccc34)sc2c1 | n | 14 | n | n | n | 0.013 | 0.05 | n | 0.025 | 0.034 | 0.016
Cc1c(Cl)cccc1-n1c(SCC(=O)N2CCC(C(=O)O)CC2)nnc1-c1ccncc1 | n | n | n | n | n | x | x | x | x | x | x
O=C(CSc1nnc(COc2ccccc2)o1)c1ccccc1 | n | x | n | n | n | x | x | x | x | x | x
COc1ccccc1C(=O)NNC(=S)Nc1ccccc1 | n | n | n | n | n | x | x | x | x | x | x
O=C(NC(=S)N1CCN(c2c(Cl)cccc2[N+](=O)[O-])CC1)c1cccs1 | x | x | n | n | n | x | x | x | x | x | x
O=C(NC(=S)Nc1ccccc1N1CCCC1)c1cccs1 | x | 78.6 | x | n | x | 0.0292 | 0.144 | u | u | 0.0871 | 0.0369
O=C1CCC(=O)N1c1ccc(NC2CCN(Cc3ccccc3)CC2)c([N+](=O)[O-])c1 | n | -5.9 | n | n | n | n | n | 0.025 | u | n | n
CN(C)C(=O)CCCCCCCCC(=O)N(C)C | x | n | x | n | x | x | x | x | x | x | x
O=C(Cn1cnc2c(nnn2Cc2ccccc2F)c1=O)OCc1ccccc1 | x | -7.4 | n | n | n | n | n | n | n | 0.015 | n
COCCN(CCOC)C(=O)COC(=O)c1ccc(Cl)c(S(=O)(=O)N(C)c2ccccc2)c1 | n | n | n | n | n | x | x | x | x | x | x
Cc1c(Cl)cccc1N(Cc1ccc(C(=O)O)cc1)S(=O)(=O)c1ccccc1 | n | n | n | n | n | x | x | x | x | x | x
CSc1ccccc1NC(=O)c1cnccn1 | x | 3.42 | n | n | n | n | n | n | n | n | n
